The results in this text go back to ChEMBL document CHEMBL1177816, “Epsilon substituted lysinol derivatives as HIV-1 protease inhibitors” (Bioorg Med Chem Lett, 2010).

In one data set the target is Protease (Human immunodeficiency virus 1, UniProt Q9YQ12). Briefly: Inhibition of HIV1 protease.
The test system of data set [1] is Human immunodeficiency virus 1. The data set is described as follows: Antiviral activity against HIV1 3B infected in human MT4 cells assessed as inhibition of viral spread after 3 days by p24 antigen ELISA in presence of 50% normal human serum. In kind it is functional. In outline: (§1)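 MT-4 cells kept in RPMI 1640 with 10% heat-inactivated FBS were infected en masse with HIV-1 IIIb at multiplicity 0.01 for 24 h, then washed and plated. Serial twofold inhibitor dilutions were added and cultures ran 3 more days. Spread was read by p24 core antigen ELISA. Line 2 used 10% FBS; line 3 used cells resuspended in 50% normal human serum, giving a serum-adjusted IC95.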
(ELISA stands for enzyme-linked immunosorbent assay.)

The test system of data set [2] is Human immunodeficiency virus 1. Briefly: Antiviral activity against HIV1 3B infected in human MT4 cells assessed as inhibition of viral spread after 3 days by p24 antigen ELISA in presence of 10% fetal bovine serum. In kind it is functional. The gist of the method: as §1
Data set [3] can be described thus: Half life in Beagle dog at 4 mg/kg, po. The data set is classed as ADME, organism-based, Canis lupus familiaris. Details: dose 4 mg/kg, route oral. The note with it: in vivo. In outline: (§2)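 Beagle dogs received 4 mg/kg orally in PEG 400. Plasma drug levels (nM) were measured over 24 h, including the 24 h trough, and oral half-life was calculated from the plasma concentration profile.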

Data set [4] can be described thus: Trough plasma concentration in Beagle dog at 4 mg/kg after 24 hrs. Details: dose 4 mg/kg. In kind it is ADME, organism-based, Canis lupus familiaris. The gist of the method: as §2
A short description of data set [5]: AUC in Beagle dog at 4 mg/kg, po. In kind it is ADME, organism-based, Canis lupus familiaris. The note with it: plasma. Details: dose 4 mg/kg, route oral. The gist of the method: as §2

Chain of Protease (Q9YQ12 whole entry): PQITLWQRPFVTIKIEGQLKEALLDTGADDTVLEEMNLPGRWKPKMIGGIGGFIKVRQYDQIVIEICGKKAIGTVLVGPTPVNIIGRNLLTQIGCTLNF

`COC(=O)N[C@H](C(=O)NCCCC[C@@H](CO)N(CCC(C)C)S(=O)(=O)c1ccc(N)cc1)C(c1ccccc1)c1ccccc1`: the IC50 – broadly, the concentration that inhibits the measured activity by half – on Protease turned out to be 30 pM. The Virucidal in data set [1] is listed as 130 nM. The “Inhibition of viral spread” value in data set [2] is 12 nM.

On Protease, `COC(=O)N[C@H](C(=O)NCCCC[C@@H](CO)N(CC(C)C)S(=O)(=O)c1ccc(N)cc1)C(c1ccccc1)c1ccccc1` [PPL-100] returned an IC50 of 500 pM.

On Protease, `COC(=O)N[C@H](C(=O)N[C@H](CO)CCC[C@@H](CO)N(CCC(C)C)S(=O)(=O)c1ccc(N)cc1)C(c1ccccc1)c1ccccc1` yielded an IC50 of 13 pM. In addition, in data set [2], the “Inhibition of viral spread” value turned out to be 230 nM.

On Protease, `CC[C@@H](CCC[C@@H](CO)N(CCC(C)C)S(=O)(=O)c1ccc(N)cc1)NC(=O)[C@@H](NC(=O)OC)C(c1ccccc1)c1ccccc1` returned an IC50 of 16 pM. In addition, in data set [1], the Virucidal is reported as 74 nM. For the same compound, in data set [2], the “Inhibition of viral spread” value is listed as 10 nM. The half-life (in general, the time needed for the level to fall by half in the phase considered) in data set [3] is 6 h. Further, in data set [4], the concentration at 24 h was 5.1 nM. In addition, the AUC – broadly, concentration integrated over time – in data set [5] stood at 1.05 µM·h.

`COC(=O)N[C@H](C(=O)N[C@@H](CCC[C@@H](CO)N(CCC(C)C)S(=O)(=O)c1ccc(N)cc1)C(C)C)C(c1ccccc1)c1ccccc1` had an IC50 on Protease of 100 pM. In addition, the “Inhibition of viral spread” value in data set [2] is listed as 37 nM.

`COC(=O)N[C@H](C(=O)N[C@H](C)CCC[C@@H](CO)N(CCC(C)C)S(=O)(=O)c1ccc(N)cc1)C(c1ccccc1)c1ccccc1` gave an IC50 on Protease of 400 pM. Further, in data set [2], the “Inhibition of viral spread” value is 98 nM.

Compound `CCC[C@@H](CCC[C@@H](CO)N(CCC(C)C)S(=O)(=O)c1ccc(N)cc1)NC(=O)[C@@H](NC(=O)OC)C(c1ccccc1)c1ccccc1` yielded an IC50 against Protease of 100 pM. In data set [2], the “Inhibition of viral spread” value is 56 nM.

Turning to `COC(=O)N[C@H](C(=O)N[C@@H](C)CCC[C@@H](CO)N(CCC(C)C)S(=O)(=O)c1ccc(N)cc1)C(c1ccccc1)c1ccccc1`, in data set [1], the Virucidal amounted to 120 nM. In addition, the “Inhibition of viral spread” value in data set [2] was determined as 6.6 nM. The compound also displayed a concentration at 24 h in data set [4] of 2 nM. The AUC in data set [5] stood at 0.32 µM·h.
